From ChEMBL document CHEMBL4152196, “Design, synthesis and biological evaluation of novel trimethylangelicin analogues targeting nuclear factor kB (NF-kB)” (Eur J Med Chem, 2018)
Calls of active or inactive are those of the source. The rule behind the calls is not given here.

How the values were obtained:
[1] = Inhibition of NF-kappaB (unknown origin) assessed as decrease in NF-kappaB/DNA interaction using 32P-labeled target NF-kappaB double-stranded oligonucleotide after 30 mins by EMSA; set-up: species or system Homo sapiens
Method in brief: (§1)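 Purified NF-κB p50 (0.1 µl/20 µl, 50 gsu) was combined with 0.25 ng of ³²P-labeled double-stranded NF-κB consensus oligonucleotide. Bound 30 min at room temperature, then run on 6% polyacrylamide in 0.25× TBE at 200 V. IC₅₀ is 50% inhibition of the complex.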

IB3-1 = assay: Antiproliferative activity against human IB3-1 cells after 2 days by cell counting analysis; format: cell-based; conditions: IB3-1, 48 h
Method in brief: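 IB3-1 cells from a CF patient (ΔF508/W1282X), immortalized with adeno12/SV40, grown in LHC-8 with 5% FBS and no gentamycin at 37°C/5% CO₂. Treated at 12.5, 25, 50, 100, 200 and 800 µM. Cells counted by Coulter counter after 2 days, with untreated cells in log phase. IC₅₀ is the concentration giving 50% inhibition of cell growth.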

Homo sapiens [2] = organism: Homo sapiens; assay: Inhibition of NF-kappaB (unknown origin) assessed as decrease in NF-kappaB/DNA interaction at 12.5 to 100 uM using 32P-labeled target NF-kappaB double-stranded oligonucleotide after 30 mins by EMSA; method in brief: as §1
Homo sapiens [3] = organism: Homo sapiens; assay: Inhibition of NF-kappaB (unknown origin) assessed as decrease in NF-kappaB/DNA interaction at 12.5 uM using 32P-labeled target NF-kappaB double-stranded oligonucleotide after 30 mins by EMSA
Salmonella typhimurium [4] = assay: Genotoxicity in Salmonella typhimurium TA100 assessed as revertant colonies at 50 uL/plate in presence of Sprague-Dawley rat S9 metabolic activation after 72 hrs by Ames test (reference value: 1); format: toxicity, organism-based; conditions: salmonella enterica subsp. enterica serovar typhimurium
Salmonella typhimurium [5] = assay: Genotoxicity in Salmonella typhimurium TA98 assessed as revertant colonies at 50 uL/plate in presence of Sprague-Dawley rat S9 metabolic activation after 72 hrs by Ames test (reference value: 1); format: toxicity, organism-based; conditions: salmonella enterica subsp. enterica serovar typhimurium
Salmonella typhimurium [6] = assay: Genotoxicity in Salmonella typhimurium TA98 assessed as revertant colonies at 10 uL/plate in presence of Sprague-Dawley rat S9 metabolic activation after 72 hrs by Ames test (reference value: 1); format: toxicity, organism-based; conditions: salmonella enterica subsp. enterica serovar typhimurium
Salmon testes DNA [7] = assay: Induction of damage in salmon testes DNA at 100 uM in absence of 2.5 to 7.5 J/cm2 UVA irradiation by ethidium bromide dye-based agarose gel electrophoresis analysis; format: nucleic-acid assay; conditions: salmonidae
Salmonella typhimurium [8] = assay: Genotoxicity in Salmonella typhimurium TA100 assessed as revertant colonies at 100 uL/plate in absence of Sprague-Dawley rat S9 metabolic activation after 72 hrs by Ames test (reference value: 1); format: toxicity, organism-based; conditions: salmonella enterica subsp. enterica serovar typhimurium
Salmonella typhimurium [9] = assay: Genotoxicity in Salmonella typhimurium TA98 assessed as revertant colonies at 5 uL/plate in absence of Sprague-Dawley rat S9 metabolic activation after 72 hrs by Ames test (reference value: 1); format: toxicity, organism-based; conditions: salmonella enterica subsp. enterica serovar typhimurium
Salmonella typhimurium [10] = assay: Genotoxicity in Salmonella typhimurium TA98 assessed as revertant colonies at 1 uL/plate in presence of Sprague-Dawley rat S9 metabolic activation after 72 hrs by Ames test (reference value: 1); format: toxicity, organism-based; conditions: salmonella enterica subsp. enterica serovar typhimurium
Salmonella typhimurium [11] = assay: Genotoxicity in Salmonella typhimurium TA98 assessed as revertant colonies at 50 uL/plate in absence of Sprague-Dawley rat S9 metabolic activation after 72 hrs by Ames test (reference value: 1); format: toxicity, organism-based; conditions: salmonella enterica subsp. enterica serovar typhimurium
Salmonella typhimurium [12] = assay: Genotoxicity in Salmonella typhimurium TA98 assessed as revertant colonies at 100 uL/plate in absence of Sprague-Dawley rat S9 metabolic activation after 72 hrs by Ames test (reference value: 1); format: toxicity, organism-based; conditions: salmonella enterica subsp. enterica serovar typhimurium
Salmonella typhimurium [13] = assay: Genotoxicity in Salmonella typhimurium TA100 assessed as revertant colonies at 1 uL/plate in presence of Sprague-Dawley rat S9 metabolic activation after 72 hrs by Ames test (reference value: 1); format: toxicity, organism-based; conditions: salmonella enterica subsp. enterica serovar typhimurium
Salmonella typhimurium [14] = assay: Genotoxicity in Salmonella typhimurium TA100 assessed as revertant colonies at 5 uL/plate in absence of Sprague-Dawley rat S9 metabolic activation after 72 hrs by Ames test (reference value: 1); format: toxicity, organism-based; conditions: salmonella enterica subsp. enterica serovar typhimurium
Salmon testes DNA [15] = assay: Induction of damage in salmon testes DNA at 100 uM in presence of 2.5 to 7.5 J/cm2 UVA irradiation by ethidium bromide dye-based agarose gel electrophoresis analysis; format: nucleic-acid assay; conditions: salmonidae
Salmonella typhimurium [16] = assay: Genotoxicity in Salmonella typhimurium TA100 assessed as revertant colonies at 1 uL/plate in absence of Sprague-Dawley rat S9 metabolic activation after 72 hrs by Ames test (reference value: 1); format: toxicity, organism-based; conditions: salmonella enterica subsp. enterica serovar typhimurium
Salmonella typhimurium [17] = assay: Genotoxicity in Salmonella typhimurium TA98 assessed as revertant colonies at 5 uL/plate in presence of Sprague-Dawley rat S9 metabolic activation after 72 hrs by Ames test (reference value: 1); format: toxicity, organism-based; conditions: salmonella enterica subsp. enterica serovar typhimurium
Salmonella typhimurium [18] = assay: Genotoxicity in Salmonella typhimurium TA100 assessed as revertant colonies at 100 uL/plate in presence of Sprague-Dawley rat S9 metabolic activation after 72 hrs by Ames test (reference value: 1); format: toxicity, organism-based; conditions: salmonella enterica subsp. enterica serovar typhimurium
Salmonella typhimurium [19] = assay: Genotoxicity in Salmonella typhimurium TA100 assessed as revertant colonies at 10 uL/plate in presence of Sprague-Dawley rat S9 metabolic activation after 72 hrs by Ames test (reference value: 1); format: toxicity, organism-based; conditions: salmonella enterica subsp. enterica serovar typhimurium
Salmonella typhimurium [20] = assay: Genotoxicity in Salmonella typhimurium TA100 assessed as revertant colonies at 5 uL/plate in presence of Sprague-Dawley rat S9 metabolic activation after 72 hrs by Ames test (reference value: 1); format: toxicity, organism-based; conditions: salmonella enterica subsp. enterica serovar typhimurium
Salmonella typhimurium [21] = assay: Genotoxicity in Salmonella typhimurium TA100 assessed as revertant colonies at 50 uL/plate in absence of Sprague-Dawley rat S9 metabolic activation after 72 hrs by Ames test (reference value: 1); format: toxicity, organism-based; conditions: salmonella enterica subsp. enterica serovar typhimurium
Salmonella typhimurium [22] = assay: Genotoxicity in Salmonella typhimurium TA100 assessed as revertant colonies at 10 uL/plate in absence of Sprague-Dawley rat S9 metabolic activation after 72 hrs by Ames test (reference value: 1); format: toxicity, organism-based; conditions: salmonella enterica subsp. enterica serovar typhimurium
Salmonella typhimurium [23] = assay: Genotoxicity in Salmonella typhimurium TA98 assessed as revertant colonies at 100 uL/plate in presence of Sprague-Dawley rat S9 metabolic activation after 72 hrs by Ames test (reference value: 1); format: toxicity, organism-based; conditions: salmonella enterica subsp. enterica serovar typhimurium
Salmonella typhimurium [24] = assay: Genotoxicity in Salmonella typhimurium TA98 assessed as revertant colonies at 1 uL/plate in absence of Sprague-Dawley rat S9 metabolic activation after 72 hrs by Ames test (reference value: 1); format: toxicity, organism-based; conditions: salmonella enterica subsp. enterica serovar typhimurium
Salmonella typhimurium [25] = assay: Genotoxicity in Salmonella typhimurium TA98 assessed as revertant colonies at 10 uL/plate in absence of Sprague-Dawley rat S9 metabolic activation after 72 hrs by Ames test (reference value: 1); format: toxicity, organism-based; conditions: salmonella enterica subsp. enterica serovar typhimurium

**Q.** With CCc1cc(=O)oc2c1cc(C)c1occ(C)c12 as the compound, how does the IC50 [1] read?
**A.** The IC50 was 8 µM.

**Q.** And the IC50 (IB3-1)?
**A.** Its IC50 is 50 µM.

**Q.** And the inhibition (Homo sapiens [2])?
**A.** Its inhibition is “Active”.

**Q.** And the inhibition (Homo sapiens [3])?
**A.** Its inhibition is “Active”.

**Q.** Which IC50 [1] does the source give for CCc1cc2c(C)cc(=O)oc2c2c(C)coc12 here?
**A.** The IC50 was 24 µM.

**Q.** What about the IC50 (IB3-1) of the same compound?
**A.** The IC50 was greater than 200 µM.

**Q.** What about the inhibition (Homo sapiens [2]) of the same compound?
**A.** Its inhibition is “Active”.

**Q.** For CCCc1cc(=O)oc2c1cc(C)c1occ(C)c12, which IC50 [1] is on record?
**A.** The IC50 was 21.9 µM.

**Q.** And the IC50 (IB3-1)?
**A.** The IC50 was 200 µM.

**Q.** What about the inhibition (Homo sapiens [2]) of the same compound?
**A.** The inhibition was “Active”.

**Q.** Which results are given for Cc1cc2c(C(C)C)cc(=O)oc2c2c(C)coc12?
**A.** IC50 [1]: 18.9 µM; IC50 (IB3-1): > 200 µM; inhibition (Homo sapiens [2]): Active

**Q.** Which results are given for CCc1cc(=O)oc2c1cc(CC)c1occ(C)c12?
**A.** IC50 [1]: 17.8 µM; IC50 (IB3-1): > 200 µM; inhibition (Homo sapiens [2]): Active

**Q.** Which IC50 [1] does the source give for CCCc1cc(=O)oc2c1cc(CC)c1occ(C)c12 here?
**A.** Its IC50 is 19.8 µM.

**Q.** And the IC50 (IB3-1)?
**A.** Its IC50 is 162 µM.

**Q.** What about the inhibition (Homo sapiens [2]) of the same compound?
**A.** The inhibition was “Active”.

**Q.** With Cc1cc(=O)oc2c1cc(C)c1occ(C)c12 as the compound, how does the T/C (Salmonella typhimurium [4]) read?
**A.** Its T/C is 1.16.

**Q.** And the T/C (Salmonella typhimurium [5])?
**A.** The T/C was 8.25.

**Q.** And the T/C (Salmonella typhimurium [6])?
**A.** Its T/C is 4.5.

**Q.** And the Activity (Salmon testes DNA [7])?
**A.** The Activity was “Active”.

**Q.** What about the T/C (Salmonella typhimurium [8]) of the same compound?
**A.** Its T/C is 1.03.

**Q.** What about the T/C (Salmonella typhimurium [9]) of the same compound?
**A.** The T/C was 0.63.

**Q.** And the T/C (Salmonella typhimurium [10])?
**A.** Its T/C is 0.75.

**Q.** And the T/C (Salmonella typhimurium [11])?
**A.** Its T/C is 0.97.

**Q.** What about the T/C (Salmonella typhimurium [12]) of the same compound?
**A.** The T/C was 1.22.

**Q.** And the T/C (Salmonella typhimurium [13])?
**A.** The T/C was 1.1.

**Q.** And the T/C (Salmonella typhimurium [14])?
**A.** Its T/C is 1.03.

**Q.** And the Activity (Salmon testes DNA [15])?
**A.** The Activity was “Active”.

**Q.** What about the T/C (Salmonella typhimurium [16]) of the same compound?
**A.** Its T/C is 0.99.

**Q.** And the T/C (Salmonella typhimurium [17])?
**A.** The T/C was 1.9.

**Q.** What about the T/C (Salmonella typhimurium [18]) of the same compound?
**A.** The T/C was 2.52.

**Q.** And the inhibition (Homo sapiens [2])?
**A.** The inhibition was “Active”.

**Q.** And the T/C (Salmonella typhimurium [19])?
**A.** The T/C was 1.04.

**Q.** And the T/C (Salmonella typhimurium [20])?
**A.** Its T/C is 1.

**Q.** And the T/C (Salmonella typhimurium [21])?
**A.** The T/C was 1.09.

**Q.** What about the T/C (Salmonella typhimurium [22]) of the same compound?
**A.** Its T/C is 1.06.

**Q.** And the T/C (Salmonella typhimurium [23])?
**A.** Its T/C is 6.86.

**Q.** And the T/C (Salmonella typhimurium [24])?
**A.** The T/C was 1.03.

**Q.** And the T/C (Salmonella typhimurium [25])?
**A.** Its T/C is 1.16.
